# High-throughput results: PubChem BioAssay, The Scripps Research Institute Molecular Screening Center
# Shown are actives, neighbours in structure and some others; about 3.3% of the full set was active somewhere.
# HTRA1 inhibitor – blocks human HTRA1 serine peptidase; Q92743; recombinant HTRA1, FP-rhodamine activity-based probe, fluorescence polarization; inhibition, % at 5.96 µM; 340,000 compounds, 0.5% hits; AID 504803; in the data active = inhibition above about 36%;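 also: 0% = enzyme with DMSO and 100% = wells lacking enzyme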
# rCAG binder – r(CAG) repeat RNA binding; TO-PRO-1 dye displacement fluorescence; inhibition, % at 3 µM; 370,000 compounds, 1.3% hits;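 active = inhibition above the plate cutoff, the mean of all test compounds on that plate plus 3 SD, cut at about 35% in these data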;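 also: 0% = DMSO alone and 100% = 100 µM mitoxantrone as full dye displacement; higher means more dye released from RNA so lower well fluorescence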
# SIAE primary – inhibitors of human sialic acid acetylesterase SIAE; SIAE FP-Rh probe binding, fluorescence polarization; inhibition, % at 9.66 µM; AID 1053197; Q9HAT2; 370,000 compounds, 0.69% hits;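 active = inhibition above a cutoff: mean of compounds within the control limits plus 3 SD of those, cut at about 17% in these data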;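 also: 0% = plate median of compound wells and 100% = probe without SIAE protein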
# PRMT1 FP inh – PRMT1 (human) inhibition, primary screen. AID 652257. Q99873. 370,000 compounds, 1.3% hits. inhibition, % at 2.79 µM. recombinant PRMT1, activity-based probe fluorescence polarization;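 active = inhibition above about 21% made by adding two undisclosed values, limit read from the data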
# Target sequence (Q99873 whole entry, looked up): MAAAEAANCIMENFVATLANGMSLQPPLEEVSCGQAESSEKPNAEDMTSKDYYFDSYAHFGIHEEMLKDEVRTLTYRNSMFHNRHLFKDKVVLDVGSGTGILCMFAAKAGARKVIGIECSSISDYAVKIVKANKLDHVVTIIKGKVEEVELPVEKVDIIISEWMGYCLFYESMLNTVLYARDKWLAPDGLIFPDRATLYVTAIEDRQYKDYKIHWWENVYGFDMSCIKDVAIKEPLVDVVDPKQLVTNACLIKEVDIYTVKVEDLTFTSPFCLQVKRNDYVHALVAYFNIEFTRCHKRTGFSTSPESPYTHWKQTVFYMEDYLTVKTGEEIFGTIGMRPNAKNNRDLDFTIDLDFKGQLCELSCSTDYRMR
# mABHD4 FP – ABHD4 (mouse) inhibition, primary FP screen; AID 720543; purified mABHD4, FP-Rh probe fluorescence polarization; inhibition, % at 8.92 µM; Q8VD66; 370,000 compounds, 0.54% hits;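 active = inhibition exceeding the mean over every tested compound plus 3 SD, cut at about 30% in these data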;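 also: 0% = plate median of compound wells and 100% = S159A mutant with DMSO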
#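 assay system = mABHD4 protein | compound dosing = single nominal dose of 8.92 µM, 0.89% DMSO final | read-out basis = percent inhibition of probe binding, normalized to plate controls | schedule = Enzyme–compound pre-incubation 45 min, then probe 60 min, both 25 °C | detection = fluorescence polarization, excitation 525 nm, emission 598 nm, BODIPY TMR filters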
# PRMT1 inh conf – confirmation of human PRMT1 inhibitors; shares compounds with PRMT1 FP inh; recombinant His-PRMT1, activity-based probe fluorescence polarization; inhibition, % at 2.79 µM; 3,300 compounds, 42% hits; AID 687036;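 active = mean inhibition across replicates above the hit cutoff derived for the earlier primary screen, cut at about 22% in these data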
# ABHD4 confirm – confirmation of mouse ABHD4 inhibitors | shares compounds with mABHD4 FP | purified mABHD4, FP-Rh probe fluorescence polarization | inhibition, % at 8.92 µM | 1,800 compounds, 55% hits;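 active = mean inhibition across replicates above the hit cutoff set in the primary screen, cut at about 30% in these data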;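 also: 0% = wild-type ABHD4 with DMSO and 100% = catalytically dead S159A mutant with DMSO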
# * marks the source's active call; other numbers are inactive results; i = inactive; nt = not tested or not shown.
SMILES,HTRA1 inhibitor,rCAG binder,SIAE primary,PRMT1 FP inh,mABHD4 FP,PRMT1 inh conf,ABHD4 confirm
Cc1cccc2c3nc4ccccc4nc3n(CCCN3C(=O)c4ccccc4C3=O)c12,-7,-1,-3,3,1,nt,nt
CCCS(=O)(=O)NC(=O)C1(C)CCN(C(=O)c2ccc(OC(F)F)cc2)C1 (stereo not drawn),nt,3,4,2,3,nt,nt
O=C1/C(=C/c2ccc(O)c(O)c2)Oc2cc(O)ccc21,-38,-3,-74,5,20,nt,nt
COc1ccccc1N1C(=O)C(Cl)=C(Nc2ccccc2O)C1=O,9,18,-4,40*,31*,26*,16
NC(=O)SCC(=O)Nc1ccc(Cl)c(Cl)c1,-5,7,-36,49*,-9,94*,nt
CCOc1ccc(/C=N/NC(=S)NC2CC3C=CC2C3)cc1 (stereo not drawn),nt,2,3,2,-5,nt,nt
CC1(C(=O)NS(=O)(=O)c2ccccc2)CCN1C(=O)Cc1cc(F)ccc1F (stereo not drawn),nt,2,-2,1,1,nt,nt
O=C1SC(SCc2ccccc2)=N/C1=C\c1ccco1,-5,26,7,42*,30*,1,4
CCS(=O)(=O)c1ncc(Cl)c(C(=O)Nc2ccc(S(=O)(=O)N3CCC(C)CC3)cc2)n1,-84,13,-4,31*,-13,14,nt
CSc1nc2ccc3nc(NC(=O)c4ccc(C)cc4)sc3c2s1,-12,4,-8,0,1,nt,nt
COc1ccc(N=CC2CCCCC2=O)c([N+](=O)[O-])c1 (stereo not drawn),9,3,5,0,14,nt,nt
C/C(=N\Nc1ccc(Cl)c(C(=O)O)c1)c1ccc[nH]1,17,33,10,32*,35*,5,50*
Nc1ccc2c3c(cccc13)C(=O)N(c1ccccc1)C2=O,21,i,10,174*,38*,165*,33*
CCOc1cccc(=O)c2c(C)n(Cc3ccccc3)c(C)c12,-4,1,6,0,5,nt,nt
Cc1cc([N+](=O)[O-])cc(/C=N/n2c(C)nc3ccccc3c2=O)c1O,6,2,10,-4,1,nt,nt
CCc1cc(=O)oc2cc(C)cc(OCC(=O)NC(Cc3c[nH]c4ccc(O)cc34)C(=O)O)c12 (stereo not drawn),1,6,14,5,-8,nt,nt
COC(=O)c1ccc2nc(-c3ccco3)c(Cc3ccc(C)cc3)n2c1,nt,18,2,34*,-2,10,nt
Cc1ccc(NC(=O)N2CCCC(C(=O)O)C2)cc1 (stereo not drawn),6,-1,10,-4,-7,nt,nt
O=c1[nH]c(S)c(/C=C2\C=Nc3ccccc32)s1,nt,11,-2,48*,30*,31*,35*
Fc1cccc(Cc2c(-c3ccco3)nc3c(Cl)cc(C(F)(F)F)cn23)c1,nt,32,-3,38*,3,23*,nt
C=CCn1c(=O)[nH]c2nc3cc(N=CN(C)C)c(C)cc3nc2c1=O,3,-87,-2,31*,0,75*,nt
Cc1cccc(OCC(=O)Nc2nc(-c3ccncc3)cs2)c1,-14,-3,-1,-4,-6,nt,nt
COc1ccccc1Nc1ccc(C(=O)O)cc1[N+](=O)[O-],6,1,10,-4,10,nt,nt
CC(C)[C@H](NC(=O)OC(C)(C)C)c1nnc(S(=O)(=O)Cc2c(F)cccc2Cl)o1,4,-9,-6,30*,31*,21,25
CC(C)(CNC(=O)c1cccc(S(=O)(=O)Nc2ccc(Br)cc2)c1)N1CCOCC1,-7,11,-5,-2,-2,nt,nt
SMILES,HTRA1 inhibitor,rCAG binder,SIAE primary,PRMT1 FP inh,mABHD4 FP,PRMT1 inh conf,ABHD4 confirm
O=C(CCN=C1NS(=O)(=O)c2ccccc21)Nc1ccc(F)cc1Cl,-1,5,2,0,0,nt,nt
O=C(COc1ccccc1)N/N=C/c1sc(=O)n(Cc2cccc(C(=O)O)c2)c1Cl,-3,34,0,11,-10,nt,nt
Cc1ccc(NC(=O)Cn2c(O)c(N=NC(N)=O)c3ccccc32)cc1,-15,12,-1,1,3,nt,nt
Cc1ccc(-c2nc3ccc(C(=O)O)cc3nc2-c2ccc(C)cc2)cc1,-6,3,-5,2,-3,nt,nt
COc1ccc(CNC(=O)[C@@H](Cc2ccccc2)NC(=O)[C@H]2O[C@@H](n3cnc4c(=O)[nH]c(N)nc43)[C@H](O)[C@@H]2O)cc1,nt,7,3,-5,-1,nt,nt
CCc1ccccc1NC(=O)CN1CCN(C(=O)C2CCN(C(=O)/C=C/c3ccccc3)CC2)CC1,3,-2,-1,-1,0,nt,nt
Nc1ccc2nc3c(=O)n(CCc4ccccc4)c(=O)[nH]c3nc2c1,nt,-222,15,136*,40*,123*,30*
N#CC1=C(N)C(C#N)(C#N)[C@H](c2ccoc2)[C@H]2CN(Cc3ccccc3)CC=C12,33,-9,8,33*,31*,5,5
Clc1ccc(-n2c(SCc3cccc4ccccc34)nnc2-c2ccccn2)cc1,nt,8,1,2,-7,nt,nt
COCc1cc(N2CCN(C(=O)OC(C)(C)C)C[C@@H]2C)ccc1N1CC[C@H](O)C1,nt,10,9,58*,35*,7,14
COC(=O)c1cc(-c2cccc(OC)c2)c2c(=O)[nH]c(=O)n(C)c2n1,1,1,2,-2,4,nt,nt
CCC(=S)/C=C1\Sc2ccccc2N1CCCS(=O)(=O)O,4,9,5,34*,5,4,nt
COC(=O)c1c(N2C(=O)CC(Sc3ccccc3C(=O)O)C2=O)sc2c1CCCC2 (stereo not drawn),-15,22,-2,55*,12,48*,nt
COc1ccc(-c2onc3ccc(Cl)cc23)cc1,-5,8,0,30*,3,13,nt
O=C(c1ccco1)N1CCN(C(=O)c2ccc(-c3ccc([N+](=O)[O-])cc3)o2)CC1,17,25,6,30*,7,27*,nt
Oc1ccc(Br)cc1C=Nc1ccc2c3c(cccc13)CC2,20,-21,7,56*,55*,9,22
CCOC(=O)c1c(NC(=O)CCC(=O)O)sc2c1CCCCC2,3,21,8,3,1,nt,nt
CC1(C(=O)Nc2cnc3ccccc3c2)CCN1Cc1ccc(-c2ccccc2)o1 (stereo not drawn),nt,10,9,34*,5,11,nt
O=C(NC(=S)NC1CCSC1=O)c1cccs1 (stereo not drawn),7,3,2,36*,2,10,nt
CCOC(=O)CCc1c(C)c2ccc(OCc3nn[nH]n3)cc2oc1=O,-4,13,-9,2,-8,nt,nt
O=C(CC(Nc1ccc(Cl)cc1Cl)C(=O)O)c1ccccc1 (stereo not drawn),-1,3,1,39*,1,3,nt
C=CCOc1ccc(C2C(C(=O)c3cccs3)=C(O)C(=O)N2c2nnc(C)s2)cc1 (stereo not drawn),-11,7,-9,41*,-9,25*,nt
CSc1nnc(N2C(=O)C(O)=C(C(=O)c3ccco3)C2c2ccccc2)s1 (stereo not drawn),3,7,-10,19,-4,nt,nt
